For orientation: CC50 means the concentration at which the toxic effect on the cells reaches its halfway point.

Molecules are shown by their SMILES. Calls of active or inactive are those of the source. No cut-off for these calls is given here.

Data set [1] relates to Respiratory syncytial virus. In words: Antiviral activity against RSV infected in human A549 cells assessed as reduction in viral titer at 10 uM incubated for 15 hrs by immunostaining analysis. It is filed as functional. In short, it runs like this: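 RSV long strain (propagated in HEp-2, sucrose-gradient purified) infected A549 cells at MOI 1 for 2 h. Inoculum removed, then compound at 10 μM for 15 h. Progeny virus titred by immunostaining in HEp-2 cells with biotin-conjugated goat anti-RSV antibody. Log reduction = log10 mean titer of vehicle-treated cells minus log10 mean titer with compound.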

Data set [2] relates to A549. In words: Cytotoxicity against human A549 cells assessed as cell death at 10 uM incubated for 15 hrs by LDH assay. It is filed as cell-based. The following applies: a549, 15 h. In short, it runs like this:
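A549 cells seeded at 1.5 × 10^4 cells/well. After 24 h, medium replaced with medium containing 10 μM compound and 2% FBS. At 15 h, cell damage read by luminescent LDH release assay. DMSO vehicle control; three biological replicates.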

The target of data set [3] is T1, Nuclear factor NF-kappa-B complex (Homo sapiens) (UniProt Q00653+P19838+Q04206). Description: Inhibition of NF-kappaB in human A549 cells assessed as reduction in p65 nuclear translocation at 10 uM measured after 15 hrs by Western blot analysis. It is filed as cell-based. The method, boiled down:
(§1)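 A549 cells infected or mock-infected with RSV (MOI 1), then treated with 10 μM compound for 15 h. Nuclear extracts prepared and analysed by western blot after SDS-PAGE and PVDF transfer. β-actin as loading control.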
A general note: In western blotting, separated proteins are transferred to a membrane and probed.

The test system of data set [4] is A549. Description: Antiinflammatory activity against in human A549 cells transfected with NF-kappaB-Luc assessed as reduction in RSV-induced NF-kappaB activation at 10 uM incubated for 15 hrs by luciferase reporter gene assay. It is filed as functional, cell-based. In short, it runs like this: (§2)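 A549 cells transfected in triplicate with luciferase plasmids, either NF-κB-Luc or IRF-3-site reporters. At 20 h post-transfection, infected with RSV (MOI 1). Virus removed at 2 h, then 10 μM compound added for 15 h. Cells then harvested and lysed for luciferase activity.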
(Reporter assays use an easily measured gene product as a stand-in for the process of interest.)

Data set [5] addresses T1, Nuclear factor NF-kappa-B complex (Homo sapiens). In words: Inhibition of NF-kappaB in human A549 cells assessed as reduction in p65 nuclear translocation at 10 uM measured after 4 hrs by Western blot analysis. It is filed as cell-based. The method, boiled down: (§3)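 A549 cells infected or mock-infected with RSV (MOI 5), then treated with 10 μM compound for 4 h. Nuclear extracts (or total lysates) prepared, resolved by SDS-PAGE, transferred to PVDF, and probed by western blot. β-actin as loading control.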

The subject of data set [6] is A549. In words: Antiinflammatory activity against in human A549 cells transfected with PRDIII-I-Luc and IRF-3-Luc assessed as reduction in RSV-induced IRF3 activation at 10 uM incubated for 15 hrs by luciferase reporter gene assay. It is filed as functional, cell-based. The method, boiled down: as §2
Data set [7] deals with T2, Interferon regulatory factor 3 (Homo sapiens) (UniProt Q14653).
T2 sequence (whole entry): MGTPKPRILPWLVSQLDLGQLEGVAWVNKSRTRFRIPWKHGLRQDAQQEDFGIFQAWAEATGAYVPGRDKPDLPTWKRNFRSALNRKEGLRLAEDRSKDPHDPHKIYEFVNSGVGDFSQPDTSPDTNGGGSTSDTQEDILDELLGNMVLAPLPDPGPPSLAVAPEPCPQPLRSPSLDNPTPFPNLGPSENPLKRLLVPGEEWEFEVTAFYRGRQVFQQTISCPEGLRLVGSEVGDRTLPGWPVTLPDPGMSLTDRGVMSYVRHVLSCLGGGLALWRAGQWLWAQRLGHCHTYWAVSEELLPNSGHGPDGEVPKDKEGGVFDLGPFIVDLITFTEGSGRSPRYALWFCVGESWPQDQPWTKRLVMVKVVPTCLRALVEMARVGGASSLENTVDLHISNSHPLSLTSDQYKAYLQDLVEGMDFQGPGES
In words: Inhibition of poly I:C-induced IRF3 (unknown origin) transfected in human HEK293 cells co-transfected with IRF3-Luc gene incubated for 4 hrs by luciferase reporter gene. It is filed as cell-based. The method, boiled down:
(§4)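 HEK-293 cells transiently transfected with IRF-3 or NF-κB luciferase reporter. At 15 h post-transfection, cells transfected with Poly I:C in the presence of compound. Luciferase activity then measured.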

In data set [8] the target is T1, Nuclear factor NF-kappa-B complex (Homo sapiens). In words: Inhibition of NF-kappaB in human A549 cells assessed as reduction in p65 Ser536 phosphorylation at 10 uM measured after 15 hrs by Western blot analysis. It is filed as cell-based. The method, boiled down:
as §1

Data set [9] deals with A549. Description: Cytotoxicity against human A549 cells assessed as reduction in cell viability incubated for 15 hrs by trypan blue assay. The following applies: a549, 15 h.
Data set [10] concerns the target T1, Nuclear factor NF-kappa-B complex (Homo sapiens). In words: Inhibition of NF-kappaB in human A549 cells assessed as reduction in p65 Ser536 phosphorylation at 10 uM measured after 4 hrs by Western blot analysis. It is filed as cell-based. The method, boiled down: as §3
In data set [11] the test system is A549. In words: Antiinflammatory activity against in human A549 cells assessed as reduction in RSV-induced IRF3 mRNA expression at 10 uM incubated for 4 hrs by qRT-PCR analysis. It is filed as functional, cell-based. In general terms: Quantitative PCR measures a nucleic acid by following its amplification.
In data set [12] the target is Interferon regulatory factor 3 (Homo sapiens) (UniProt Q14653). In words: Inhibition of IRF3 in RSV-infected human A549 cells assessed as reduction in IRF3 Ser396 phosphorylation at 10 uM measured upto 15 hrs by Western blot analysis. The following applies: time hrs <=15.
Data set [13] has as its target T1, Nuclear factor NF-kappa-B complex (Homo sapiens). In words: Inhibition of NF-kappaB in human A549 cells assessed as reduction in p65 Ser276 phosphorylation at 10 uM measured after 15 hrs by Western blot analysis. It is filed as cell-based. The method, boiled down: as §1
The target is the same in data set [14]. In words: Inhibition of poly I:C-induced NF-kappaB (unknown origin) transfected in human HEK293 cells co-transfected with NF-kappaB-Luc gene incubated for 4 hrs by luciferase reporter gene. It is filed as cell-based. The method, boiled down: as §4
The target is the same in data set [15]. In words: Inhibition of NF-kappaB in human A549 cells assessed as reduction in p65 Ser276 phosphorylation at 10 uM measured after 4 hrs by Western blot analysis. It is filed as cell-based. The method, boiled down:
as §3

In data set [16] the target is Interferon regulatory factor 3 (Homo sapiens) (UniProt Q14653). In words: Inhibition of IRF3 in RSV-infected human A549 cells assessed as reduction in IRF3 nuclear translocation at 10 uM measured upto 15 hrs by Western blot analysis. To be noted: time hrs <=15.
Data set [17] concerns Respiratory syncytial virus. In words: Antiviral activity against RSV infected in human A549 cells assessed as reduction in viral matrix protein at 10 uM incubated for 15 hrs by Western blot analysis. It is filed as functional, organism-based. The method, boiled down:
(§5)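 A549 cells infected with RSV (MOI 1) and treated with 10 μM compound for 15 h. Viral proteins detected by western blot of lysates using anti-RSV or anti-F antibodies, with β-actin as loading control. Membranes blocked in 5% milk in TBS-Tween 20.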

Data set [18] deals with Respiratory syncytial virus. Description: Antiviral activity against RSV infected in human A549 cells assessed as reduction in viral RNA at 10 uM measured upto 24 hrs by qRT-PCR analysis. It is filed as functional, organism-based. The following applies: time hrs <=24. In short, it runs like this:
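A549 cells infected with RSV (MOI 1), then given 10 μM compound. RSV genome copies in cells quantified by RT-qPCR at 6, 15 and 24 h post-treatment. A fusion inhibitor served as a reference control.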

Data set [19] has as its system Respiratory syncytial virus. Description: Antiviral activity against RSV infected in human A549 cells assessed as reduction in viral phosphoprotein at 10 uM incubated for 15 hrs by Western blot analysis. It is filed as functional, organism-based. The method, boiled down: as §5
The test system of data set [20] is Respiratory syncytial virus. Description: Antiviral activity against RSV infected in human A549 cells assessed as reduction in viral N protein at 10 uM incubated for 15 hrs by Western blot analysis. It is filed as functional, organism-based. In short, it runs like this:
as §5

In data set [21] the test system is A549. Description: Antiinflammatory activity against in human A549 cells assessed as reduction in RSV-induced NF-kappaB mRNA expression at 10 uM incubated for 4 hrs by qRT-PCR analysis. It is filed as functional, cell-based.
Data set [22] deals with Respiratory syncytial virus. In words: Antiviral activity against RSV infected in human A549 cells assessed as reduction in viral titer at 7.5 uM incubated for 15 hrs by immunostaining analysis. It is filed as functional. The method, boiled down: (§6)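 Dose-response: A549 cells infected with RSV long strain at MOI 1, then treated with a range of compound concentrations for 15 h. Total virus harvested and titred by immunostaining in HEp-2 cells with biotin-conjugated goat anti-RSV antibody. Reduction expressed as log decrease in titer relative to vehicle (DMSO) control.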

The subject of data set [23] is SAEC. In words: Antiinflammatory activity against in human SAEC cells assessed as reduction in RSV-induced MIP-1beta production at 10 uM incubated for 4 hrs by immunoassay. It is filed as functional, cell-based. The method, boiled down: (§7)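 Primary small airway epithelial cells infected with RSV long strain at MOI 5. Virus removed at 2 h, then 10 μM compound added. Supernatant collected 4 h post-treatment. Cytokines/chemokines quantified with a multiplex human profiling bead kit (Bio-Plex).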

Data set [24] has as its system SAEC. Description: Antiinflammatory activity against in human SAEC cells assessed as reduction in RSV-induced IL-6 production at 10 uM incubated for 4 hrs by immunoassay. It is filed as functional, cell-based. In short, it runs like this:
as §7

In data set [25] the test system is SAEC. Description: Antiinflammatory activity against in human SAEC cells assessed as reduction in RSV-induced TNF-alpha production at 10 uM incubated for 4 hrs by immunoassay. It is filed as functional, cell-based. In short, it runs like this:
as §7

In data set [26] the test system is Respiratory syncytial virus. In words: Antiviral activity against RSV infected in human A549 cells assessed as reduction in viral titer at 2.5 uM incubated for 15 hrs by immunostaining analysis. It is filed as functional. The method, boiled down: as §6
Data set [27] deals with T1, Nuclear factor NF-kappa-B complex (Homo sapiens). In words: Inhibition of TNF-alpha-induced NF-kappaB (unknown origin) transfected in human HEK293 cells co-transfected with NF-kappaB-Luc gene incubated for 4 hrs by luciferase reporter gene. It is filed as cell-based. The method, boiled down: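 HEK-293 cells transiently transfected with NF-κB luciferase reporter. At 15 h post-transfection, stimulated with 10 ng/ml TNF-α in the presence of compound. Luciferase activity then measured.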

T1 sequence (P19838 whole entry, looked up): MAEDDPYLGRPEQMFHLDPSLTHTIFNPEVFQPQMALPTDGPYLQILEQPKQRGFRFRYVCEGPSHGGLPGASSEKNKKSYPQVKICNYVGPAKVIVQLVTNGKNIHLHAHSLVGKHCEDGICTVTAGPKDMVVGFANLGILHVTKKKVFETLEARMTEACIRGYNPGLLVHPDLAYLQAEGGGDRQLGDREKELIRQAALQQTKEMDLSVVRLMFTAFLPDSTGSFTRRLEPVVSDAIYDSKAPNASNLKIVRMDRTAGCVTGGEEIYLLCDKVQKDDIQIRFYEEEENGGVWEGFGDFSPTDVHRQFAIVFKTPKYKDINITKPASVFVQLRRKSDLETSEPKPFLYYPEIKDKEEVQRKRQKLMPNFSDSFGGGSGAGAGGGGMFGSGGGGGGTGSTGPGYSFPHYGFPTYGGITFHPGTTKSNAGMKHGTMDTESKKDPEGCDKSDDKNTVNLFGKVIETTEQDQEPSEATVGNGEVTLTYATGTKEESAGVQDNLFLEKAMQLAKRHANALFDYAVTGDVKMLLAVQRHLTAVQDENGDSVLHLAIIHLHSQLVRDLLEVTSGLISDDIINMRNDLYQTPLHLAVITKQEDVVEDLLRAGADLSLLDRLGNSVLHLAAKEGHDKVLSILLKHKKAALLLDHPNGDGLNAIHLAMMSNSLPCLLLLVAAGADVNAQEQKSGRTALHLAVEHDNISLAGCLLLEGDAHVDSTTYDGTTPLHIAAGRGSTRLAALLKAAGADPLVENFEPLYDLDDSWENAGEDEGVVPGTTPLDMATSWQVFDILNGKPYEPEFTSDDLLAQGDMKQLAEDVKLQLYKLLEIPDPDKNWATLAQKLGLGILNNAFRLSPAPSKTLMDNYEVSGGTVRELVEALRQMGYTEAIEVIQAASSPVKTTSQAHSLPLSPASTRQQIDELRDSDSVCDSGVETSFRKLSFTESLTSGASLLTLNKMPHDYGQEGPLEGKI
T1 sequence (Q00653 whole entry, looked up): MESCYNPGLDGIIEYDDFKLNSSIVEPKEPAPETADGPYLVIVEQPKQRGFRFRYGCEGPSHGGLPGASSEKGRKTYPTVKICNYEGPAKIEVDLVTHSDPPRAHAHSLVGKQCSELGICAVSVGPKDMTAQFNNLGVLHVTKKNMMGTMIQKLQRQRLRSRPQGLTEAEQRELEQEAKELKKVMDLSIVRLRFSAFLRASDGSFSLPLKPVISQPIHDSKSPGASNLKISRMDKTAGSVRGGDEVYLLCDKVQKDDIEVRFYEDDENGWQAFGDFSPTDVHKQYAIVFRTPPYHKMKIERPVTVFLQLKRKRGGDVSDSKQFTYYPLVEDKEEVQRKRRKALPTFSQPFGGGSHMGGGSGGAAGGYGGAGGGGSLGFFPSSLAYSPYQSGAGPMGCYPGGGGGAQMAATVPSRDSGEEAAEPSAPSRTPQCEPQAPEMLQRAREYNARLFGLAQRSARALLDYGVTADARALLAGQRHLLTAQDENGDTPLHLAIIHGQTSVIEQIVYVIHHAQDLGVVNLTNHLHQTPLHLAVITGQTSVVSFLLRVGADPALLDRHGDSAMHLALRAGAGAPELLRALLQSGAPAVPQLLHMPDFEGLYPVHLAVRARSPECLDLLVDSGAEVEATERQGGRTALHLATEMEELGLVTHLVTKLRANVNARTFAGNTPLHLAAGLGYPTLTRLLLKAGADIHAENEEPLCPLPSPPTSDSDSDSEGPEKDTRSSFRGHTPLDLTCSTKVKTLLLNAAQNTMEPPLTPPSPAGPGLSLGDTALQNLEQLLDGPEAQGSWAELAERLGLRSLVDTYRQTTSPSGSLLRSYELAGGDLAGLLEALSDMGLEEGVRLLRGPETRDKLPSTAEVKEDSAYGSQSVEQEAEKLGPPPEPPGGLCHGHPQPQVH
T1 sequence (Q04206 whole entry, looked up): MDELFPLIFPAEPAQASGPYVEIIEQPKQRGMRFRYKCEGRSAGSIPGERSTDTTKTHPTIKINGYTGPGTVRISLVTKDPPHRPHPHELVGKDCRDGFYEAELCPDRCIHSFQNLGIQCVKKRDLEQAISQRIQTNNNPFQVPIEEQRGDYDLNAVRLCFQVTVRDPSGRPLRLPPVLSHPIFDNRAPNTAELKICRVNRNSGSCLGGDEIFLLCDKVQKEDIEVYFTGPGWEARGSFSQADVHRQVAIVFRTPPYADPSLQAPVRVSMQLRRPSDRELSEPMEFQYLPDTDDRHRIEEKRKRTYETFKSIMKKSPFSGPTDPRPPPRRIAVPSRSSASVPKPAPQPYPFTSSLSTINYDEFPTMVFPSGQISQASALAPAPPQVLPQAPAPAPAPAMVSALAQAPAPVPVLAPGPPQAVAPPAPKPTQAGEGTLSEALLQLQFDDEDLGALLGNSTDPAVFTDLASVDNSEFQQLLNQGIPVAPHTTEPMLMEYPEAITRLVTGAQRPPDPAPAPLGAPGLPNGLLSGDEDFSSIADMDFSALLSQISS

As to `O=C(Nc1ccc([N+](=O)[O-])cc1Cl)c1cc(Cl)ccc1O` [NICLOSAMIDE], in data set [1], the “log(activity)” value turned out to be 1.47. Further, the Activity in the data set with A549 [2] turned out to be 24%.

Consider `O=C(Nc1ccc(NCc2ccco2)cc1Cl)c1cc(Cl)ccc1O`, for which the inhibition entry (in data set [3]; with A549 [4]; in data set [5]; in the data set on A549 [6]; in data set [7]; in [8]) was “Active” throughout. The inhibition result (in data set [10]; in the data set with A549 [11]; in [12]; in data set [13]; in data set [14]; in data set [16]) was “Active” throughout. Moreover, the inhibition entry (in [17]; in data set [18]; in data set [19]; in [20]; with A549 [21]) was “Active” in each case. Besides, the “log(activity)” value is given as 2.13 in data set [1] and 1.22 in [22]. Also, the CC50 in the data set on A549 [9] came to 76.3 µM. In [15], the inhibition entry was “inactive”.

Consider `CC1(Nc2ccc(NC(=O)c3cc(Cl)ccc3O)c(Cl)c2)CCCCC1`, for which the inhibition result (in [3]; in data set [5]; in the data set on A549 [6]; in the data set with SAEC [23]; in data set [7]; with SAEC [24]) was “Active” each time. In addition, the inhibition entry (in data set [8]; in data set [10]; with A549 [11]; in the data set with SAEC [25]; in data set [12]; in data set [16]) was “Active” throughout. In addition, the inhibition entry (in data set [17]; in data set [18]; in data set [19]; in data set [20]; in the data set with A549 [21]) was “Active” each time. Besides, the “log(activity)” value is on record as 1.82 in [1] and 1.57 in data set [26]. Besides, the inhibition entry (with A549 [4]; in data set [13]; in data set [15]; in [27]) was “inactive” throughout. In addition, the CC50 in the data set with A549 [9] was 86.5 µM.

Source of the values: ChEMBL document CHEMBL4819107, “Substituted N-(4-amino-2-chlorophenyl)-5-chloro-2-hydroxybenzamide analogues potently inhibit respiratory syncytial virus (RSV) replication and RSV infection-associated inflammatory responses” (Bioorg Med Chem, 2021).
